The record followed here is ChEMBL document CHEMBL1154419, “Pharmacodynamic effects of telavancin against methicillin-resistant and methicillin-susceptible Staphylococcus aureus strains in the presence of human albumin or serum and in an in vitro kinetic model” (Antimicrob Agents Chemother, 2007).

Activity calls are given as the source filed them. No cut-off for these calls is given here.

For data set [1], the system named is Staphylococcus aureus. Description: Antibacterial activity against methicillin-susceptible Staphylococcus aureus ATCC 13709 assessed as change in bacterial burden at 1 mg/liter after 8 hrs. It counts as functional.
The subject of the next data set is Plasma. As to the kind of experiment: Protein binding in human plasma. It counts as ADME, cell-free.
Data set [2] deals with Staphylococcus aureus. As to the kind of experiment: Antibacterial activity against methicillin-susceptible Staphylococcus aureus ATCC 13709 assessed as change in bacterial burden at 20 mg/liter after 4 hrs. In kind it is functional.
In data set [3] the test system is Staphylococcus aureus. As to the kind of experiment: Antibacterial activity against methicillin-resistant Staphylococcus aureus ATCC 33591 assessed as change in bacterial burden at 10 mg/liter after 12 hrs. In kind it is functional. Summed up: (§1)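 In vitro kinetic model: spinner flask with 0.45-μm filter and prefilter, stirred, M-H broth at 37°C, starting inoculum approx. 5 × 10⁵ CFU/ml. Single initial drug dose of 1.0 to 40 mg/liter, with flow set to give a half-life of approx. 8 h. Viable counts at 0, 2, 4, 6, 8, 12 and 24 h. Duplicate runs per strain and concentration.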

Data set [4] deals with Staphylococcus aureus. As to the kind of experiment: Antibacterial activity against methicillin-resistant Staphylococcus aureus ATCC 33591 assessed as change in bacterial burden at 2.5 mg/liter after 8 hrs. In kind it is functional. The method in brief:
as §1

The subject of data set [5] is Staphylococcus aureus. Description: Antibacterial activity against methicillin-susceptible Staphylococcus aureus ATCC 13709 assessed as change in bacterial burden at 5 mg/liter after 2 hrs. In kind it is functional.
Data set [6] relates to Staphylococcus aureus. Description: Antibacterial activity against methicillin-susceptible Staphylococcus aureus ATCC 13709 assessed as change in bacterial burden at 2.5 mg/liter after 12 hrs. It counts as functional.
In data set [7] the test system is Staphylococcus aureus. As to the kind of experiment: Antibacterial activity against methicillin-resistant Staphylococcus aureus ATCC 33591 assessed as bacterial killing at 10 times MIC after 24 hrs in MH-broth. In kind it is functional, organism-based. The method in brief: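 Strain diluted in M-H broth to approx. 10⁵ CFU/ml and grown 6 h into log phase, then split. Broth tubes got drug at 10× MIC directly. PBS tubes were transferred to PBS and held 3 h more, then dosed at 10× MIC. Growth controls were run in each medium. Viable counts at 0, 3, 6, 9, 12 and 24 h. Run in duplicate.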

The test system of data set [8] is Staphylococcus aureus. Description: Antibacterial activity against methicillin-resistant Staphylococcus aureus ATCC 33591 assessed as change in bacterial burden at 5 mg/liter after 12 hrs. It counts as functional. Summed up: as §1
The test system of data set [9] is Staphylococcus aureus. Description: Antibacterial activity against methicillin-susceptible Staphylococcus aureus ATCC 13709 assessed as change in bacterial burden at 2.5 mg/liter after 8 hrs. It counts as functional.
Data set [10] relates to Staphylococcus aureus. As to the kind of experiment: Antibacterial activity against methicillin-resistant Staphylococcus aureus ATCC 33591 assessed as bacterial killing at 50 times MIC after 24 hrs. In kind it is functional, organism-based. Summed up:
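Static time-kill in M-H broth, in M-H broth with 40 g/liter fatty-acid-free purified human albumin, or in M-H broth with inactivated 50% human serum. Inoculum approx. 5 × 10⁵ CFU/ml, drug at 0.5, 1, 2.5, 5, 10, 25 and 50× MIC, 37°C. Samples at 0, 3, 6, 12 and 24 h plated on blood agar, counted after 24 h. Detection limit 5 × 10¹ CFU/ml. Run in duplicate.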

Data set [11] is described as follows: Half life in in vitro kinetic model containing Mueller-Hinton broth and bacteria. It counts as physicochemical. As to conditions: in vitro kinetic model with bacteria. Summed up: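 Drug levels in kinetic-model samples measured by agar-well diffusion bioassay with Bacillus stearothermophilus ATCC 3032: 24 h prediffusion at 22°C, then overnight at 55°C; samples and standards in triplicate; detection limit 1 mg/liter.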

Data set [12] concerns Staphylococcus aureus. Description: Antibacterial activity against methicillin-susceptible Staphylococcus aureus ATCC 13709 assessed as change in bacterial burden at 5 mg/liter after 6 hrs. It counts as functional.
The nature of data set [13]: Half life in human serum at 7.5 mg/kg. Further details: dose 7.5 mg/kg. In kind it is ADME, organism-based.

In general, half-life refers to the time in which the quantity being followed falls by half. Low readings indicate rapid decline, high ones slow decline. Consider `CCCCCCCCCCNCCN[C@@]1(C)C[C@H](O[C@H]2[C@H](Oc3c4cc5cc3Oc3ccc(cc3Cl)[C@@H](O)[C@@H](NC(=O)[C@@H](CC(C)C)NC)C(=O)N[C@@H](CC(N)=O)C(=O)N[C@H]5C(=O)N[C@H]3C(=O)N[C@H](C(=O)N[C@H](C(=O)O)c5cc(O)c(CNCP(=O)(O)O)c(O)c5-c5cc3ccc5O)[C@H](O)c3ccc(c(Cl)c3)O4)O[C@H](CO)[C@@H](O)[C@@H]2O)O[C@@H](C)[C@H]1O` [TELAVANCIN], for which the deltalog10CFU/ml in the data set on Staphylococcus aureus [1] is listed as -2.6; with Staphylococcus aureus [2], -2.9; in the data set with Staphylococcus aureus [3], -5.1; in the data set with Staphylococcus aureus [4] it was -3.2; with Staphylococcus aureus [5], -1.2; in the data set on Staphylococcus aureus [6] it was -4.7. Moreover, the figures for the deltalog10CFU/ml in the data set on Staphylococcus aureus [8], with Staphylococcus aureus [9] and in the data set with Staphylococcus aureus [12] were -4.2, -3.4 and -3.4, respectively. The compound further returned an Activity in the data set on Plasma of 92%. For the same compound, the result with Staphylococcus aureus [7] and in the data set on Staphylococcus aureus [10] was Active. The figures for the half-life in data set [11] and in [13] were 8 h and 7 h, respectively.
